# Test results published in PubChem BioAssay AID463104 (Sanford-Burnham Center for Chemical Genomics, 2010).
# Hit rate of the full screen: of about 330,000 compounds, about 1,100 (0.33%) were called active. This is one part of a sample in which actives are shown more often than they occur. Values without a mark were called inactive.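 The calls were made as follows: active = versus positive control, 20 µM dose yields 30% or more activation; inactive = the rest.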
# Assay: activators of adaptive XBP1 UPR arm, primary screen, cell-based, CHO-XBP1 luciferase reporter, luminescence, uHTS (AID 463104);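 also: 100% = tunicamycin at 10 µg/mL and 0% = DMSO only wells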
# Settings: IRE1-XBP1 UPR activation, at 20 µM, active compounds read high, percent of tunicamycin response, DMSO as zero
# Summary of the method: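 incubation = overnight seeding at 37 °C, 6 h compound treatment at 37 °C | assay system = CHO-XBP1 cells stably carrying IRE1-XBP1-driven luciferase reporter | input = 1000 cells per well | detection = luciferase luminescence | dosing = single point, 20 µM final compound, 1% DMSO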
row,Structure (SMILES),activation
1,N#CC(=C1CCCC1)c1nc(-c2ccc(Cl)cc2)cs1,-2.04%
2,CCOC(=O)N1CCN(C(=O)c2n[nH]c(=O)c3ccccc23)CC1,-2.8%
3,Cc1ccc(S(=O)(=O)c2nnn3c2nc(N2CCN(c4ccccn4)CC2)c2ccccc23)cc1,-2.5%
4,N#Cc1c(N)nc2c3c(sc(=N)c2c1N)NC(=O)CC3c1ccccc1Cl (stereo not given),31.5% (active)
5,O=C(Nc1nnc(-c2ccccc2F)s1)c1ccccc1F,4.27%
6,CCN1C(=NCCc2cccnc2)N[C@@H](c2ccccc2)[C@H](C(=O)OC)[C@H]1C,0.09%
7,CCOC(=O)c1c(NC(=O)CNC2CCCc3ccccc32)sc(C(N)=O)c1C (stereo not given),39.6% (active)
8,Cc1ccc(S/C(=N\S(=O)(=O)c2ccc(Cl)cc2)c2ccccc2)cc1,43.5% (active)
9,Cc1ccc(N2C(=O)CC(Nc3cccc4ccccc34)C2=O)cc1 (stereo not given),-0.83%
10,CCC(C(=O)N1CCN(S(=O)(=O)c2sc(C(=O)O)c(C)c2C(=O)O)CC1)c1ccccc1 (stereo not given),-0.89%
11,COc1cc(OC)c(C(=O)OC(C)C(=O)Nc2cc(C(F)(F)F)ccc2Cl)cc1OC (stereo not given),1.27%
12,COCCNC(=O)c1ccc2c(c1)ncn2-c1ccc(C)c(Cl)c1,-1.46%
13,Cc1cc(NC(=O)CSc2nnc(-c3ccco3)n2N)no1,1.89%
14,O=S(=O)(c1ccc(-c2ccno2)s1)N1CCCCC1,-1.02%
15,O=C(NCC1(N2CCCCC2)CCCCC1)c1ccc(NS(=O)(=O)c2ccc(F)cc2)cc1,0.16%
16,CCOC(=O)N1CCC(O)(c2cc(C)c(C)cc2C)CC1,0.36%
17,CCCN1CCn2c3c(c4cc(Br)ccc42)CCCC31 (stereo not given),-0.93%
18,CN(C)CCCN(C(=O)c1ccc(S(=O)(=O)N2CCCCCC2)cc1)c1nc2ccc(Br)cc2s1,46.6% (active)
19,COc1cc(NC(=O)CSc2nnc3ccc(-c4ccncc4)nn23)cc(OC)c1,4.51%
20,Cc1ccnc2nc(C(=O)Nc3nnc(-c4ccccc4)o3)nn12,2.49%
21,C=CC[C@@H](CC(=O)N[C@@H](CO)Cc1ccccc1)C(=O)N[C@H](COC(=O)[C@H](CC=C)CC(=O)OC(C)(C)C)Cc1ccccc1,32.4% (active)
22,CC(=O)Nc1ccc(CC#N)cc1,-1.91%
23,O=C(COC(=O)/C=C/c1cn(-c2ccccc2)nc1-c1cccnc1)Nc1ccc(Cl)cc1Cl,43.9% (active)
24,COCCCNc1nc2c(-c3cccc(C)c3)nnn2c2ccc(Cl)cc12,26.4%
25,CC(C)(C)c1cc(P(=O)(c2ccccc2)c2ccccc2)ccc1O,-1.41%
